Calls of active or inactive are those of the source. No cut-off for these calls is given here.
How the values were obtained:
[1] = Therapeutic index, ratio of IC50 for human HeLa cells to EC50 for Giardia lamblia trophozoites isolates; format: cell-based; conditions: read-out: Ratio IC50/EC50
Giardia intestinalis [2] = experiment: Antigiardial activity against metronidazole-sensitive Giardia lamblia isolate 106 trophozoite after 2 days by bactiter-glo viability assay; format: functional, organism-based; conditions: Giardia duodenalis, isolate 106, 48 h
How it was run: (§1)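 Trophozoites from mid-log cultures in TYI-S-33 with 10% bovine serum and 1 mg/mL bovine bile, grown anaerobically. Mz-resistant lines kept on 50 μM Mz but grown without it for 2–3 days beforehand. 1000–2000 cells/well, 1:3 serial dilutions, final 20 μM to 0.4 nM. 2 days at 37 °C anaerobically. ATP luminescence read-out. EC50 taken by graphic extrapolation of concentration–response curves. Mean ± SE of three experiments.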

HeLa = experiment: Cytotoxicity against human HeLa cells after 2 days by Alamar blue assay; format: cell-based; conditions: 48 h
Giardia intestinalis [3] = experiment: Antigiardial activity against metronidazole-resistant Giardia lamblia isolate 713 trophozoite after 2 days by bactiter-glo viability assay; format: functional, organism-based; conditions: Giardia duodenalis, isolate 713, 48 h; how it was run: as §1
Giardia intestinalis [4] = experiment: Antigiardial activity against metronidazole-resistant Giardia lamblia isolate 106 trophozoite after 2 days by bactiter-glo viability assay; format: functional, organism-based; conditions: Giardia duodenalis, isolate 106, 48 h; how it was run: as §1
Giardia intestinalis [5] = experiment: Antigiardial activity against Giardia lamblia trophozoites isolates after 2 days by bactiter-glo viability assay; format: functional, organism-based; conditions: Giardia duodenalis, 48 h
Giardia intestinalis [6] = experiment: Antigiardial activity against metronidazole-sensitive Giardia lamblia isolate 713 trophozoite after 2 days by bactiter-glo viability assay; format: functional, organism-based; conditions: Giardia duodenalis, isolate 713, 48 h; how it was run: as §1
Giardia intestinalis [7] = experiment: Antigiardial activity against Giardia lamblia GS/M trophozoites infected in C57BL/6 mouse assessed as reduction in live trophozoite number in small intestine at 2 mg/kg, po administered as 5 doses for 3 days; format: functional, organism-based; design: dose 2 mg/kg; conditions: Giardia duodenalis
How it was run: (§2)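 Adult C57BL/6 mice infected orally with G. lamblia GS/M trophozoites; from 2 days post-infection, five oral gavage doses over 3 days (10 or 2 mg/kg), with controls given methylcellulose/PBS vehicle. Day 5: whole small intestine opened, placed in PBS on ice 10 min, shaken, and live trophozoites counted by hemocytometer under phase contrast. Mean ± SE of 3–7 animals; t test versus vehicle controls, p < 0.05.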

Mus musculus = experiment: Toxicity in C57BL/6 mouse at 10 mg/kg, po after 3 days; format: organism-based; design: dose 10 mg/kg, route oral; conditions: in vivo, 72 h
How it was run: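 G. lamblia GS/M-infected adult C57BL/6 mice were watched for clinically observable untoward effects across the 3-day treatment period, which consisted of five oral gavage doses at 10 mg/kg in methylcellulose/PBS given from day 2 after infection.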

Giardia intestinalis [8] = experiment: Antigiardial activity against Giardia lamblia GS/M trophozoites infected in C57BL/6 mouse assessed as reduction in live trophozoite number in small intestine at 10 mg/kg, po administered as 5 doses for 3 days relative to control; format: functional; conditions: Giardia duodenalis; how it was run: as §2
Giardia intestinalis [9] = experiment: Antigiardial activity against Giardia lamblia GS/M trophozoites infected in C57BL/6 mouse assessed as parasite eradication in small intestine at 10 mg/kg, po administered as 5 doses for 3 days; format: functional, organism-based; design: dose 10 mg/kg; conditions: Giardia duodenalis; how it was run: as §2

| Compound | selectivity ratio [1] | EC50 (Giardia intestinalis [2]) [nM] | IC50 (HeLa) [nM] | EC50 (Giardia intestinalis [3]) [nM] | EC50 (Giardia intestinalis [4]) [nM] | EC50 (Giardia intestinalis [5]; read-out: pEC50 (converted)) [nM] | EC50 (Giardia intestinalis [6]) [nM] | Activity (Giardia intestinalis [7]) | Activity (Mus musculus) | Activity (Giardia intestinalis [8]) | Activity (Giardia intestinalis [9]) | EC50 (Giardia intestinalis [5]; read-out: EC50) [nM] |
| --- | --- | --- | --- | --- | --- | --- | --- | --- | --- | --- | --- | --- |
| Cn1c([N+](=O)[O-])cnc1/C=C/c1ccccc1-c1ccccc1 | > 117 | 1230 | > 100000 | 347 | 537 | 851 | 4570 |  |  |  |  |  |
| Cn1c([N+](=O)[O-])cnc1/C=C/c1ccc(Br)cc1 | 1480 | 200 | 72400 | 8.13 | 72.4 | 49 | 91.2 | inactive | Non-toxic | inactive |  |  |
| Cc1ccc(C(Br)C(Br)c2ncc([N+](=O)[O-])n2C)cc1 (centres undefined) | 174 |  | 11200 |  |  | 64.6 |  |  |  |  |  |  |
| Cn1c([N+](=O)[O-])cnc1/C=C/c1ccco1 | 2750 | 363 |  | 20.4 | 35.5 | 33.9 | 490 |  | Non-toxic | Active | Active |  |
| Cn1c([N+](=O)[O-])cnc1/C=C/c1cccc(I)c1 | 339 |  |  |  |  | 93.3 |  |  |  |  |  |  |
| Cn1c([N+](=O)[O-])cnc1/C=C/c1ccc(Cl)cc1Cl | > 427 |  | > 100000 |  |  | 234 |  |  |  |  |  |  |
| Cn1c([N+](=O)[O-])cnc1/C=C/c1ccc2c(c1)OCO2 | 1070 |  | 74100 |  |  | 69.2 |  |  |  |  |  | 69 |
| Cn1c([N+](=O)[O-])cnc1/C=C/c1ccc(Cl)cc1 | 1740 | 257 | 91200 | 36.3 | 72.4 | 52.5 | 145 |  |  |  |  |  |
| Cn1c([N+](=O)[O-])cnc1/C=C/c1ccsc1 | > 1020 | 389 | > 100000 | 24.5 | 91.2 | 97.7 | 1050 |  | Non-toxic |  |  |  |
| Cc1ccc(/C=C/c2ncc([N+](=O)[O-])n2C)cc1 |  |  | > 100000 |  |  | 162 |  |  |  |  |  |  |
| Cn1c([N+](=O)[O-])cnc1/C=C/c1ccccc1 | > 2570 | 398 | > 100000 | 20.4 | 55 | 38.9 | 525 |  | Non-toxic | Active | Active |  |
| Cc1ccccc1/C=C/c1ncc([N+](=O)[O-])n1C | 1350 |  |  |  |  | 69.2 |  |  |  |  |  |  |
| CC(=O)OC(c1ccc(Br)cc1)C(OC(C)=O)c1ncc([N+](=O)[O-])n1C (centres undefined) | 436 |  |  |  |  | 224 |  |  |  |  |  |  |
| Cc1ccc(CCc2ncc([N+](=O)[O-])n2C)cc1 | > 357 |  | > 100000 |  |  | 282 |  |  |  |  |  |  |
| Cn1c([N+](=O)[O-])cnc1CCc1ccccc1 | > 474 | 2570 | > 100000 | 102 | 174 | 209 | 5010 |  | Non-toxic |  |  |  |
| Cn1c([N+](=O)[O-])cnc1/C=C/c1ccccc1I | > 1660 |  | > 100000 |  |  | 60.3 |  |  |  |  |  |  |
| Cn1c([N+](=O)[O-])cnc1C(Br)C(Br)c1ccc(Br)cc1 (centres undefined) | 23 | 2880 | 7940 | 182 | 214 | 347 | 479 |  |  |  |  |  |
| Cn1c([N+](=O)[O-])cnc1CCc1ccc(Br)cc1 | 85 |  |  |  |  | 1150 |  |  |  |  |  | 1150 |
| CCOC(OCC)c1ccc(/C=C/c2ncc([N+](=O)[O-])n2C)cc1 | 1860 | 200 |  | 32.4 | 64.6 | 52.5 | 708 |  |  |  |  |  |

From ChEMBL document CHEMBL1137002, “Synthesis and electrochemistry of 2-ethenyl and 2-ethanyl derivatives of 5-nitroimidazole and antimicrobial activity against Giardia lamblia” (J Med Chem, 2009)
